This is an account of results in ChEMBL document CHEMBL4145561, “Tiacumicin Congeners with Improved Antibacterial Activity from a Halogenase-Inactivated Mutant” (2018).

≈ marks a conversion by molar mass, not a printed value. A value given as a limit tells only on which side of the number the result lay.

Common to all, as to type: functional
The test system of experiment [1] is Staphylococcus aureus. The experiment can be described thus: Antimicrobial activity against methicillin-resistant Staphylococcus aureus isolate shhs-A1 by broth microdilution method. A digest of the protocol:
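Minimal inhibitory concentration determined by broth microdilution in Mueller Hinton broth against methicillin-resistant S. aureus shhs-A1, one strain of an indicator panel that also included S. aureus ATCC 29213, B. thuringiensis SCSIO BT01, M. luteus SCSIO ML 01 and E. faecalis ATCC 29212.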

The next experiment deals with Bacillus thuringiensis. Kind of experiment: Antimicrobial activity against Bacillus thuringiensis SCSIO BT01 by broth microdilution method. A digest of the protocol: (§1)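 Mueller Hinton broth microdilution; MIC read as the minimal inhibitory concentration. Run against a panel of indicator strains that included MRSA, S. aureus ATCC 29213, B. thuringiensis SCSIO BT01, M. luteus SCSIO ML 01 and E. faecalis ATCC 29212.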
A general note: In broth dilution the organism is exposed to a series of concentrations in liquid medium.

In a further experiment the test system is Micrococcus luteus. The experiment can be described thus: Antimicrobial activity against Micrococcus luteus SCSIO ML01 by broth microdilution method. The method, boiled down:
as §1

A further experiment concerns Enterococcus faecalis. Kind of experiment: Antimicrobial activity against Enterococcus faecalis ATCC 29212 by broth microdilution method. The method, boiled down: as §1
The subject of experiment [2] is Staphylococcus aureus. The experiment can be described thus: Antimicrobial activity against Staphylococcus aureus ATCC 29213 by broth microdilution method. A digest of the protocol: as §1

The term MIC denotes the lowest concentration that inhibits growth of the organism. For `CCc1cc(O)cc(O)c1C(=O)O[C@H]1[C@H](O)[C@H](OC)[C@H](OC/C2=C\C=C\C[C@H](O)/C(C)=C/[C@H](CC)[C@@H](O[C@@H]3OC(C)(C)[C@@H](O)[C@H](O)[C@@H]3O)/C(C)=C/C(C)=C/C[C@@H](CC)OC2=O)O[C@@H]1C`, the MIC was > 128 µg/mL in the experiment with Staphylococcus aureus [1]; 16 µg/mL (≈ 17.7 µM) in the experiment with Bacillus thuringiensis; 8 µg/mL (≈ 8.86 µM) in the experiment with Micrococcus luteus; > 128 µg/mL against Enterococcus faecalis; > 128 µg/mL in the experiment with Staphylococcus aureus [2].
In the case of `CCc1c(Cl)c(O)c(Cl)c(O)c1C(=O)O[C@H]1[C@H](O)[C@H](OC)[C@H](OC/C2=C\C=C\C[C@H](O)/C(C)=C/[C@H](CC)[C@@H](O[C@@H]3OC(C)(C)[C@@H](OC(=O)C(C)C)[C@H](O)[C@@H]3O)/C(C)=C/C(C)=C/C[C@@H]([C@@H](C)O)OC2=O)O[C@@H]1C` [FIDAXOMICIN], the minimum inhibitory concentration (MIC) against Staphylococcus aureus [1] was 1 µg/mL (≈ 0.945 µM); in the experiment on Bacillus thuringiensis it was 2 µg/mL (≈ 1.89 µM); with Micrococcus luteus, 4 µg/mL (≈ 3.78 µM); in the experiment with Enterococcus faecalis, 16 µg/mL (≈ 15.1 µM); against Staphylococcus aureus [2] it was 4 µg/mL (≈ 3.78 µM).
For the compound `CCC(=O)O[C@H]1[C@H](O)[C@H](O)[C@H](O[C@H]2/C(C)=C/C(C)=C/C[C@@H]([C@@H](C)O)OC(=O)/C(CO[C@@H]3O[C@H](C)[C@@H](OC(=O)c4c(O)cc(O)cc4CC)[C@H](O)[C@@H]3OC)=C/C=C/C[C@H](O)/C(C)=C/[C@@H]2CC)OC1(C)C`, the MIC in the experiment with Staphylococcus aureus [1] stood at 8 µg/mL (≈ 8.2 µM); in the experiment with Bacillus thuringiensis it was 2 µg/mL (≈ 2.05 µM); against Micrococcus luteus, 16 µg/mL (≈ 16.4 µM); in the experiment on Enterococcus faecalis, 32 µg/mL (≈ 32.8 µM); in the experiment with Staphylococcus aureus [2] it was 8 µg/mL (≈ 8.2 µM).
As to `CCc1cc(O)cc(O)c1C(=O)O[C@H]1[C@H](O)[C@H](OC)[C@H](OC/C2=C\C=C\C[C@H](O)/C(C)=C/[C@H](CC)[C@@H](O[C@@H]3OC(C)(C)[C@@H](OC(=O)C(C)C)[C@H](O)[C@@H]3O)/C(C)=C/C(C)=C/C[C@@H](CC)OC2=O)O[C@@H]1C`, the MIC against Staphylococcus aureus [1] is > 128 µg/mL; in the experiment with Bacillus thuringiensis, 4 µg/mL (≈ 4.11 µM); with Micrococcus luteus, > 128 µg/mL; with Enterococcus faecalis, > 128 µg/mL; in the experiment with Staphylococcus aureus [2], > 128 µg/mL.
As for `CC[C@@H]1C/C=C(C)/C=C(\C)[C@H](O[C@@H]2OC(C)(C)[C@@H](O)[C@H](O)[C@@H]2O)[C@@H](CC)/C=C(\C)[C@@H](O)C/C=C/C=C(\CO[C@@H]2O[C@H](CO)[C@@H](O)[C@H](O)[C@@H]2O)C(=O)O1`, the MIC with Staphylococcus aureus [1], against Bacillus thuringiensis, against Micrococcus luteus, in the experiment with Enterococcus faecalis and in the experiment with Staphylococcus aureus [2] was > 128 µg/mL in each case.
`CCc1cc(O)cc(O)c1C(=O)O[C@H]1[C@H](O)[C@H](OC)[C@H](OC/C2=C\C=C\C[C@H](O)/C(C)=C/[C@H](CC)[C@@H](O[C@@H]3OC(C)(C)[C@@H](OC(C)=O)[C@H](O)[C@@H]3O)/C(C)=C/C(C)=C/C[C@@H]([C@@H](C)O)OC2=O)O[C@@H]1C`: the minimal inhibitory concentration (MIC) against Staphylococcus aureus [1] was > 128 µg/mL; in the experiment on Bacillus thuringiensis it was 8 µg/mL (≈ 8.32 µM); against Micrococcus luteus it was 64 µg/mL (≈ 66.6 µM); in the experiment on Enterococcus faecalis, > 128 µg/mL; with Staphylococcus aureus [2], 128 µg/mL (≈ 133 µM).
On to `CC[C@H]1/C=C(\C)[C@@H](O)C/C=C/C=C(\CO[C@@H]2O[C@H](C)[C@@H](OC(=O)c3c(C)cc(O)cc3O)[C@H](O)[C@@H]2OC)C(=O)O[C@H]([C@@H](C)O)C/C=C(C)/C=C(\C)[C@@H]1O[C@@H]1OC(C)(C)[C@@H](OC(=O)C(C)C)[C@H](O)[C@@H]1O`, for which the MIC in the experiment on Staphylococcus aureus [1] was found to be 16 µg/mL (≈ 16.4 µM); in the experiment on Bacillus thuringiensis it was 8 µg/mL (≈ 8.2 µM); in the experiment on Micrococcus luteus it was 16 µg/mL (≈ 16.4 µM); in the experiment with Enterococcus faecalis, 64 µg/mL (≈ 65.6 µM); in the experiment with Staphylococcus aureus [2], 16 µg/mL (≈ 16.4 µM).
For the compound `CCCc1cc(O)cc(O)c1C(=O)O[C@H]1[C@H](O)[C@H](OC)[C@H](OC/C2=C\C=C\C[C@H](O)/C(C)=C/[C@H](CC)[C@@H](O[C@@H]3OC(C)(C)[C@@H](OC(=O)C(C)C)[C@H](O)[C@@H]3O)/C(C)=C/C(C)=C/C[C@@H]([C@@H](C)O)OC2=O)O[C@@H]1C`, the minimum inhibitory concentration (MIC) in the experiment with Staphylococcus aureus [1] came out at 2 µg/mL (≈ 1.99 µM); in the experiment with Bacillus thuringiensis it was 0.5 µg/mL (≈ 0.498 µM); with Micrococcus luteus it was 1 µg/mL (≈ 0.997 µM); in the experiment with Enterococcus faecalis it was 4 µg/mL (≈ 3.99 µM); in the experiment with Staphylococcus aureus [2] it was 2 µg/mL (≈ 1.99 µM).
Consider `CCc1cc(O)cc(O)c1C(=O)O[C@H]1[C@H](O)[C@H](OC)[C@H](OC/C2=C\C=C\C[C@H](O)/C(C)=C/[C@H](CC)[C@@H](O[C@@H]3OC(C)(C)[C@@H](OC(=O)C(C)C)[C@H](O)[C@@H]3O)/C(C)=C/C(C)=C/C[C@@H](C(C)=O)OC2=O)O[C@@H]1C`, for which the MIC is > 128 µg/mL in the experiment on Staphylococcus aureus [1]; 8 µg/mL (≈ 8.1 µM) against Bacillus thuringiensis; > 128 µg/mL in the experiment with Micrococcus luteus; > 128 µg/mL against Enterococcus faecalis; > 128 µg/mL in the experiment with Staphylococcus aureus [2].
Consider `CCc1cc(O)cc(O)c1C(=O)O[C@H]1[C@H](O)[C@H](OC)[C@H](OC/C2=C\C=C\C[C@H](O)/C(C)=C/[C@H](CC)[C@@H](O[C@@H]3OC(C)(C)[C@@H](OC(=O)C(C)C)[C@H](O)[C@@H]3O)/C(C)=C/C(C)=C/C[C@@H]([C@@H](C)O)OC2=O)O[C@@H]1C`, for which the MIC in the experiment with Staphylococcus aureus [1] stood at 2 µg/mL (≈ 2.02 µM); in the experiment with Bacillus thuringiensis, 1 µg/mL (≈ 1.01 µM); in the experiment with Micrococcus luteus it was 2 µg/mL (≈ 2.02 µM); in the experiment on Enterococcus faecalis, 16 µg/mL (≈ 16.2 µM); in the experiment on Staphylococcus aureus [2] it was 2 µg/mL (≈ 2.02 µM).
Turning to `CC[C@H]1/C=C(\C)[C@@H](O)C/C=C/C=C(\CO[C@@H]2O[C@H](C)[C@@H](O)[C@H](O)[C@@H]2OC)C(=O)O[C@H]([C@@H](C)O)C/C=C(C)/C=C(\C)[C@@H]1O[C@@H]1OC(C)(C)[C@@H](OC(=O)C(C)C)[C@H](O)[C@@H]1O`, the MIC in the experiment on Staphylococcus aureus [1], against Bacillus thuringiensis, in the experiment on Micrococcus luteus, against Enterococcus faecalis and in the experiment with Staphylococcus aureus [2] was > 128 µg/mL each time.
With `CCc1cc(O)cc(O)c1C(=O)O[C@H]1[C@H](O)[C@H](O)[C@H](OC/C2=C\C=C\C[C@H](O)/C(C)=C/[C@H](CC)[C@@H](O[C@@H]3OC(C)(C)[C@@H](OC(=O)C(C)C)[C@H](O)[C@@H]3O)/C(C)=C/C(C)=C/C[C@@H](CC)OC2=O)O[C@@H]1C`, the MIC against Staphylococcus aureus [1] is > 128 µg/mL; against Bacillus thuringiensis it was 16 µg/mL (≈ 16.7 µM); against Micrococcus luteus it was > 128 µg/mL; in the experiment with Enterococcus faecalis, > 128 µg/mL; against Staphylococcus aureus [2], > 128 µg/mL.
